Data from ChEMBL document CHEMBL2203264, “Optimization of imidazo[4,5-b]pyridine-based kinase inhibitors: identification of a dual FLT3/Aurora kinase inhibitor as an orally bioavailable preclinical development candidate for the treatment of acute myeloid leukemia” (J Med Chem, 2012).

Experiments:
[1] = tested on: Mus musculus; test: Toxicity in CrTacNCr-Fox1(nu) athymic mouse assessed as adverse condition at 50 to 100 mg/kg, po administered 10 days post implantation daily for 7 days; type: organism-based; design: dose 50-100 mg/kg, route oral; settings: in vivo
[2] = molecular target: T1, Cytochrome P450 2A6 (Homo sapiens, UniProt P11509); test: Inhibition of human liver microsome CYP2A6 by LC-MS-MS analysis; type: ADME
T1 sequence (P11509 whole entry): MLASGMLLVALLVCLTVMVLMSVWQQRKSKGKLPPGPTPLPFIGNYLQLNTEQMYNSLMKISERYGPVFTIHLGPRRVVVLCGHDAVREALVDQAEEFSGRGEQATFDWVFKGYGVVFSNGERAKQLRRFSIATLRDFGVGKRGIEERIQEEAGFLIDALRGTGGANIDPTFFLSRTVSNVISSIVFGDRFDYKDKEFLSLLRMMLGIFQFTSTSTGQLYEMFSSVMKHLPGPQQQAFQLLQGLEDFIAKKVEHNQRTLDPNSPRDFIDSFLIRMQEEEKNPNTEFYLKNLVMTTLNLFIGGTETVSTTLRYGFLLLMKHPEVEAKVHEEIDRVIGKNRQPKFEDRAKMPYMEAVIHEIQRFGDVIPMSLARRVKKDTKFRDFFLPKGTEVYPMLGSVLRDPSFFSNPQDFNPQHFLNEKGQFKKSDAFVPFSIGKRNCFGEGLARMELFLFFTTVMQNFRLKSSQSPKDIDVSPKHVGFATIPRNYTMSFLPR
Outline: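 Pooled human liver microsomes (50 donors) at 0.5 mg/mL protein, incubated for 10 min with isoform-selective probe substrates. Metabolite formation was detected by LC–MS/MS with positive ESI.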

[3] = tested on: Mus musculus; test: Toxicity in CrTacNCr-Fox1(nu) athymic mouse assessed as body weight loss at 50 to 100 mg/kg, po administered 10 days post implantation daily for 7 days; type: organism-based; design: dose 50-100 mg/kg, route oral; settings: in vivo
[4] = tested on: MV4-11; test: Antitumor activity against human MV4-11 cells xenografted in CrTacNCr-Fox1(nu) athymic mouse assessed as tumor growth inhibition at 50 mg/kg, po bid administered 10 days post implantation daily for 7 days measured after 11 days; type: functional; design: scale not given: the % may be the effect or the level left
Outline: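 Female adult CrTacNcr-Fox1(nu) athymic mice, s.c. 10^7 FLT3-ITD-positive MV4-11 cells; treatment began at 10 days (mean tumor volume at least 100 mm^3). Oral 50 or 100 mg/kg in 10% DMSO, 20% PEG 400, 5% Tween 80, 65% water, or vehicle alone; n = 5 per group. Dosed twice daily for 7 days, then once daily for 4 days; study ended day 60.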

[5] = molecular target: Tyrosine-protein kinase JAK2 (Homo sapiens) (UniProt O60674); test: Inhibition of JAK2 at 1 uM
Outline: (§1)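 KINOMEScan competition-binding panel of 442 kinases (386 nonmutant) tested at 1 μM. Binding is read as percent of control ligand competition; <10% of control counts as a hit for the S(10) score.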

[6] = molecular target: Proto-oncogene tyrosine-protein kinase receptor Ret (Homo sapiens) (UniProt P07949); test: Inhibition of RET at 1 uM; outline: as §1
[7] = molecular target: T2, Cytochrome P450 1A2 (Homo sapiens, UniProt P05177); test: Inhibition of human liver microsome CYP1A2 by LC-MS-MS analysis
T2 sequence (P05177 whole entry): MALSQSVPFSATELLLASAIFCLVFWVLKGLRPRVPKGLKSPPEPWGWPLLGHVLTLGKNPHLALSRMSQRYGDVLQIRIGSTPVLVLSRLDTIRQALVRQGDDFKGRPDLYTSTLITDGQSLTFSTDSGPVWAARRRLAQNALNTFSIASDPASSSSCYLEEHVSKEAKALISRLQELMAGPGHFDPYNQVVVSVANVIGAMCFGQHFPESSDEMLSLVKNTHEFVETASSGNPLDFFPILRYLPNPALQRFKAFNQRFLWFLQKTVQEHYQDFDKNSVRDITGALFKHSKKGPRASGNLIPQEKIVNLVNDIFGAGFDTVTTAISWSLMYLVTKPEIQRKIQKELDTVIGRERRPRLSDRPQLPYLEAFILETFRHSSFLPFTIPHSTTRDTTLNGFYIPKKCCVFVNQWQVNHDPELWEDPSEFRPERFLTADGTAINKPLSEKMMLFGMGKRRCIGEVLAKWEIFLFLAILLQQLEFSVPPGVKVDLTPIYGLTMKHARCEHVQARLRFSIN

[8] = Clearance in Balb/C mouse at 5 mg/kg, iv; type: ADME, organism-based; design: dose 5 mg/kg, route intravenous; settings: in vivo
Outline: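 Female Balb/C mice given a single 5 mg kg^-1 iv dose in 10% DMSO, 5% Tween 20 in saline. Mice sacrificed at 5, 15, 30 min and 1, 2, 4, 6, 24 h. Plasma from cardiac blood, methanol protein precipitation with olomoucine internal standard, LC–MS (positive ESI MRM). Clearance given in L/h.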

[9] = tested on: Plasma; test: Plasma protein binding in mouse; type: ADME, cell-free

Sequence of Proto-oncogene tyrosine-protein kinase receptor Ret (Homo sapiens) (P07949 whole entry): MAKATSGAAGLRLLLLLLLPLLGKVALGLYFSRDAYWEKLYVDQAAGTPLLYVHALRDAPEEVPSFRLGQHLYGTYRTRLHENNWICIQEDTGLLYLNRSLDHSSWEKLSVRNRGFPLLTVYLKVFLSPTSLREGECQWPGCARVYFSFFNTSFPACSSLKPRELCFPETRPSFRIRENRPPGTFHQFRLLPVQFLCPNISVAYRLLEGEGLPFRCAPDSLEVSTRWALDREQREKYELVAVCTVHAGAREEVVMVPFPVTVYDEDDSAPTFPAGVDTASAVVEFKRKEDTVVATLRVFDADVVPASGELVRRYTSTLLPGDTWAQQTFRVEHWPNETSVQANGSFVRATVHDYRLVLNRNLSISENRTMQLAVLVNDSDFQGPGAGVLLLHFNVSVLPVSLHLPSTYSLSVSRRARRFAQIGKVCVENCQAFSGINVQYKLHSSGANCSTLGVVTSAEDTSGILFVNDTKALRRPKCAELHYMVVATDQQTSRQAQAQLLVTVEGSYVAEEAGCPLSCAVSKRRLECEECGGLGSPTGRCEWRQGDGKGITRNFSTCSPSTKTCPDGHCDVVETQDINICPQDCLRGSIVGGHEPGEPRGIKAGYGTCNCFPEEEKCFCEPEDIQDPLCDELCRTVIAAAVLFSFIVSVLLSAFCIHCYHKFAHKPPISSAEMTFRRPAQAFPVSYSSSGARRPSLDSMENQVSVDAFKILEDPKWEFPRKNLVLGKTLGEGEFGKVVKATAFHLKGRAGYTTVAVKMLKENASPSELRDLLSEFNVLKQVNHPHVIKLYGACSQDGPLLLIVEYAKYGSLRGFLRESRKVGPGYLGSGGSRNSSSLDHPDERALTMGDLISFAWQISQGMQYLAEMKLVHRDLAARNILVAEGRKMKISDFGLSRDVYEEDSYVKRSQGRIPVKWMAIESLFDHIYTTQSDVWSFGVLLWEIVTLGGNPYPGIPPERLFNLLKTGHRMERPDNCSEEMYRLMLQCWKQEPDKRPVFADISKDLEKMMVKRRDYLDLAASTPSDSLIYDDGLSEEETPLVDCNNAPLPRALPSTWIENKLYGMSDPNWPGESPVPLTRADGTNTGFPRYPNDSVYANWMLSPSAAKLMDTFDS
Sequence of Tyrosine-protein kinase JAK2 (Homo sapiens) (O60674 whole entry): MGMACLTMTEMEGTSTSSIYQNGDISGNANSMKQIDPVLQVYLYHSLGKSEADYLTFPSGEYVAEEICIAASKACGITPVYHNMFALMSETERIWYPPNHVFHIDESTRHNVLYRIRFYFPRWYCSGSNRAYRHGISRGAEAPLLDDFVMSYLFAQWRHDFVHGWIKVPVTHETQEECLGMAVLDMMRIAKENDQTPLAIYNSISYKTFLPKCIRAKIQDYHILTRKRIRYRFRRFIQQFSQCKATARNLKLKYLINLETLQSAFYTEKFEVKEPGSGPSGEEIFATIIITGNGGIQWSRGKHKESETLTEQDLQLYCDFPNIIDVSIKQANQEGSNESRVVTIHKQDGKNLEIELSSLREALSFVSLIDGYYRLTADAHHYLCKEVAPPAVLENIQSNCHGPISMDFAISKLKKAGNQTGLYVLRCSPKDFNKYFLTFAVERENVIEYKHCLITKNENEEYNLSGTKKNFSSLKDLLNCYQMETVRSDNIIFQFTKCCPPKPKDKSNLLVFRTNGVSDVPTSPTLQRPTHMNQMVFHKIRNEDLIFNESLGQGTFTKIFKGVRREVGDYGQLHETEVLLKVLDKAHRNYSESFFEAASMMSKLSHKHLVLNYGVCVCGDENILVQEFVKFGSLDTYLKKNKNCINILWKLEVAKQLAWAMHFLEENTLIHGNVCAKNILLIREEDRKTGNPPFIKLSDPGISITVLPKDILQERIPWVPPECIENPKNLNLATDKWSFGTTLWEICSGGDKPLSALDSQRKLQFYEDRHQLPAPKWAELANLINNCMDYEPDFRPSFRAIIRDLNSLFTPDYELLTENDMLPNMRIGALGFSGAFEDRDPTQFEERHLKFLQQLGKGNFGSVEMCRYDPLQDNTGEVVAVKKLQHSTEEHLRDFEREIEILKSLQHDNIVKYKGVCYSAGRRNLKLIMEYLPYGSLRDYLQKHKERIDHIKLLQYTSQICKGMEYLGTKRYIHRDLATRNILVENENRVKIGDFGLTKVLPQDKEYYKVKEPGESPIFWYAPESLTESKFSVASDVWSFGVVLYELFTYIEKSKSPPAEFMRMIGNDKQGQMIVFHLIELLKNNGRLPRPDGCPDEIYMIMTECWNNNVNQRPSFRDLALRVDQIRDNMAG

**Q.** Which results are given for `Cc1nn(C)cc1-c1nc2c(N3CCN(Cc4ccc(Cl)cc4)CC3)c(Cl)cnc2[nH]1` [MOBINITINIB]?
**A.** Activity [1]: Non-toxic; IC50 [2]: > 10 µM; Activity [3]: Non-toxic; Activity [4]: 42%; inhibition [5]: 1.3%; inhibition [6]: 1.8%; IC50 [7]: > 10 µM; clearance [8]: 0.967 mL/min; PPB [9]: 97.3%
